PMI act satM6P: human PMI activators, high substrate, primary screen, biochemical, fluorescence intensity, near-saturating mannose 6-phosphate | activation factor at 20 µM | coupled PMI enzyme assay, resazurin fluorescence, 20 min; stronger effect = higher value; 1 = untreated enzyme, 0 = substrate-free blank | AID 1216, 2008 | 190,000 tested, 0.34% active;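 active = activation factor of 2 or more at 20 µM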
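Material: human phosphomannose isomerase with PGI, G6PDH, diaphorase coupling enzymes; amount: PMI at 15 ng/mL final; also added: Mannose-6-phosphate 1.0 mM (near-saturating) plus 0.22 mM NADP+; incubation: enzyme reaction with compound 20 min at room temperature; signal: resorufin fluorescence (Ex 544/Em 590 nm) from resazurin via diaphorase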
FLuc stim CS: FLuc activators, initial screening, artefact control for FLuc-dependent activation tests, biochemical, ATPlite luminescence; 200,000 tested, under 10 active; Luciferin 4-monooxygenase (Photinus pyralis), P08659; ATPlite luciferase biochemical, 10 min; 0 = ATP-free wells, 1 = DMSO control; activation factor at 10 µM;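 active = luciferase activation factor, scaled between plate controls, of at least 2 with compound at 10 µM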
Target sequence (P08659 whole entry, looked up): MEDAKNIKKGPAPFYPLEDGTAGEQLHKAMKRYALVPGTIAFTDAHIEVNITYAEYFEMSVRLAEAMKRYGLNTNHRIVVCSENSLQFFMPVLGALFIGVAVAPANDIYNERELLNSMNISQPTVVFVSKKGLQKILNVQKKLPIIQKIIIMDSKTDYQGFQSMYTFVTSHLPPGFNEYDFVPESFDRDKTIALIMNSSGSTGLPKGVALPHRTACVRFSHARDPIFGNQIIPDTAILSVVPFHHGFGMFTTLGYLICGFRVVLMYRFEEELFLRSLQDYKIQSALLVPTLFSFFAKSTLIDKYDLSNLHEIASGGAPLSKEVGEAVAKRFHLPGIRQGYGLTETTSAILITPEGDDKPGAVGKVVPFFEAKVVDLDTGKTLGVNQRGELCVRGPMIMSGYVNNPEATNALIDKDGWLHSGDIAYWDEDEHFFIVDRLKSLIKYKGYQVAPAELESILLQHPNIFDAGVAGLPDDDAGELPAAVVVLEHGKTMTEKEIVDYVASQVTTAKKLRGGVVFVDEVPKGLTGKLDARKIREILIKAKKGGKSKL
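System: cell-free luciferase reagent; medium: PBS as buffer for the ATP substrate; doses: test compounds dosed from 2 mM stocks in 100% DMSO; incubation: 10 min, room temperature; measured by: luminescence from luciferase reaction; read-out: luciferase activation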
Diaph act CS: compounds boosting diaphorase resazurin reduction – biochemical, uHTS, resorufin fluorescence, counter-screen for diaphorase-coupled primary assays, primary screen; Diaphorase/resazurin coupled assay, 16 min; stronger effect = higher value; 1 = vehicle wells, 0 = NADH-free wells; 190,000 tested, 0.005% active; activation factor at 20 µM;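 active = diaphorase activity raised at least twofold by the compound at 20 µM; inactive = activation factor below 2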
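Material: Purified diaphorase enzyme from Clostridium kluyveri | Buffer or medium: 50 mM HEPES pH 7.4 with 4.542 mM MgCl2, 0.005% Tween 20 | Times: 16 min enzyme reaction, ambient temperature | Signal: Red resorufin fluorescence at 544/590 nm excitation/emission | Measure: Increased resorufin signal from activators or reducing compounds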
FLuc inh counter: firefly luciferase enzyme inhibitors, primary screen, artefact control for luciferase-based inhibitor screens, biochemical, luminescence, ATPLite; inhibition, % at 10 µM; 10 min; 200,000 tested, 1.5% active;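 active = inhibition above about 50% when tested at 10 µM, limit read from the data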
PMI act: activators of human PMI, primary screen, biochemical, fluorescence intensity, near-Km mannose 6-phosphate; Mannose-6-phosphate isomerase (Homo sapiens), P34949; purified human PMI, coupled resazurin fluorescence, 20 min; stronger effect = higher value; 1 = vehicle control, 0 substrate-free wells; activation factor at 20 µM; 190,000 tested, 0.005% active;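 active = activation factor of 2 or more at 20 µM, relative to plate controls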
Diaphorase inh: diaphorase inhibitors and chemical oxidizers, primary screen, counter-screen for diaphorase-coupled primary assays, biochemical, uHTS, resorufin fluorescence; diaphorase resazurin-to-resorufin fluorescence, NADH, 16 min; bacterial (C. kluyveri) enzyme, not human; AID 1217, 2008; 190,000 tested, 0.69% active; inhibition, % at 20 µM;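 active = primary screen inhibition at 20 µM above a set limit, cut at about 50% in these data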;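 note: plate controls were DMSO with full reaction for no effect and wells lacking NADH for full effect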
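Test system: diaphorase enzyme from Clostridium kluyveri; amount: diaphorase at 0.14 U/mL in enzyme working solution; detection: fluorescence of resorufin formed from resazurin, Ex 544/Em 590 nm; times: reaction incubation of 16 min at room temperature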
An asterisk follows results filed as active; · = no result given. Hits are enriched below; roughly 2.5% of the tested compounds scored in any of these assays.

SMILES | PMI act satM6P | FLuc stim CS | Diaph act CS | FLuc inh counter | PMI act | Diaphorase inh
CCCn1c(C)cc(C(=O)CSc2nnc3n(CCC)c(=O)c4ccccc4n23)c1C | 1 | 1.1 | 0.9 | -8 | 0.9 | 6
Oc1ccc(C2=Nn3c(nnc3-c3ccco3)SC2)cc1O | 0.4 | 1 | 0.3 | 5 | 0.4 | 70*
Cc1nc(Nc2nc3ccccc3o2)nc2c1CCC2 | 0.9 | 0.3 | 0.8 | 66* | 0.9 | 22
COC(=O)c1ccc(CN2C(=O)C3CCCCC3C2=O)o1 (configuration not stated) | · | 1 | · | -4 | · | ·
Cc1ccc2[nH]c(-c3ccccc3)cc(=O)c2c1 | 1 | 0.1 | 0.8 | 86* | 0.9 | 17
S=c1[nH]nc(-c2ccco2)n1/N=C/c1ccccn1 | 0.9 | 1 | 0.7 | 0 | 0.8 | 29
COc1ccc(/C=N/NC(=O)CCN2CCN(c3ccccc3)CC2)c(OC)c1OC | 0.9 | 1.1 | 1 | -6 | 1 | 3
O=C1NC(=S)N/C1=C\c1ccc(N2CCOCC2)cc1 | 0.9 | 0.2 | 1 | 78* | 0.9 | -3
CC(=O)N/C(=N\OCc1ccc(Br)cc1)c1nonc1NC(C)=O | 0.9 | 1 | 0.8 | -4 | 0.9 | 17
CCOC(=O)c1ccc(NC(=O)c2cnccn2)cc1 | 1 | 0.9 | 1 | 5 | 1 | 4
CCOC(=O)c1cnc(Nc2nc3ccccc3o2)nc1C | 1.1 | 0.1 | 1.1 | 91* | 1 | -7
CC(C)(C)N1NC2(CCCCC2)NC1=S | 2.1* | 1.1 | 0.9 | -6 | 1.5 | 14
CCOC(=O)C1=NN(N=O)C2(CC(=O)N(c3cc(C)cc(C)c3)C2=O)C1 (configuration not stated) | 2.2* | 1 | 1 | -1 | 1.7 | 2
O=C(CCN1CCOCC1)N/N=C/c1cc(Br)cc(Br)c1O | 0.7 | 1.1 | 0.4 | -7 | 0.7 | 63*
O=C(Nc1ccccc1)Nc1ccc2ocnc2c1 | 0.9 | 0.4 | 0.9 | 61* | 0.9 | 8
COc1ccc(OC)c2[nH]c(=O)c(CCNC(=O)Cc3cccs3)cc12 | 0.8 | 1 | 0.8 | -4 | 1 | 15
Cc1cc(C(=O)N/N=C/c2cccc([N+](=O)[O-])c2O)n[nH]1 | 0.9 | 0.5 | 0.5 | 46 | 0.5 | 50*
COc1cc(/C=N/Nc2nc3ccccc3[nH]2)ccc1O | 0.9 | 0.5 | 0.9 | 55* | 0.8 | 12
COC(OC)C12c3ccccc3C(c3ccccc31)C1C(=O)N(c3cccnc3)C(=O)C12 (configuration not stated) | 1 | 1 | 0.9 | -5 | 1 | 9
Cc1cc(C(=O)Nc2ccc3c(c2)OCCO3)c2ccccc2n1 | 1 | 1.1 | 0.9 | -5 | 1.1 | 6
Cc1cc(/C=C2/C(=O)NN(c3ccccc3)C2=O)c(C)n1-c1cccc(O)c1 | 0.9 | 0.1 | 0.8 | 94* | 0.8 | 22
Cc1cc(/C=C2/SC(=O)N(CC(=O)N3CCOCC3)C2=O)c(C)n1-c1ccccc1F | 0.9 | 0.1 | 1 | 87* | 0.9 | 5
COc1ccc(-c2cc(=O)c3cc(OC)ccc3[nH]2)cc1 | 1.3 | 0.1 | 1 | 87* | 1.3 | 2
COc1ccc(-n2cc(C(=O)c3ccccc3O)cn2)cc1 | 1 | 0.3 | 1 | 66* | 1 | -4
COc1ccc(/C=N/c2c(-c3ccc(OC)cc3)nc3n2CCS3)cc1 | 0.4 | 0.4 | 0.6 | 59* | 0.7 | 40
SMILES | PMI act satM6P | FLuc stim CS | Diaph act CS | FLuc inh counter | PMI act | Diaphorase inh
COc1ccc(N=Cc2oc3ccc4ccccc4c3c2O)cc1 | 0.9 | 0.7 | 0.9 | 26 | 1.1 | 12
CCn1nc(C)c(/C=N/NC(=O)c2c[nH]c3ccccc23)c1C | 1.1 | 0.4 | 0.9 | 59* | 1 | 6
Cc1sc2ncn(CC(=O)N3CCOCC3)c(=O)c2c1-c1ccccc1 | 0.9 | 1 | 0.9 | 1 | 0.9 | 7
Cc1ccc(N2NC(=O)/C(=C/c3ccc(-c4ccc(Cl)c(C(=O)O)c4)o3)C2=O)cc1C | 1 | 0.9 | 0.8 | 9 | 1 | 23
CC(/C=N/Nc1nc(C)cc(C)n1)=C\c1ccc(C(C)C)cc1 | 1.3 | 1 | 1 | -1 | 1.2 | 2
Cc1ccc(/C(N)=N/OC(=O)/C=C/c2ccccc2)cc1 | 0.8 | 1 | 0.8 | 1 | 0.9 | 19
COC(=O)CC/C(O)=C1\C(=O)CC(C)(C)CC1=NCCc1nc2ccccc2[nH]1 | 1 | 1.1 | 0.9 | -8 | 1 | 12
Fc1ccc(-c2cnn3c(-c4ccncc4)ccnc23)cc1 | 1.1 | 0.2 | 1 | 76* | 1 | 1
COc1ccc(NC(=O)c2cc3ccccn3n2)cc1 | 1 | 0.2 | 0.8 | 80* | 0.9 | 20
Cc1[nH]nc(N=Cc2c(O)n(C)c(=O)n(C)c2=O)c1-c1ccccc1 | 0.6 | 1.1 | 1.2 | -6 | 1.2 | -17
CCCn1c(C)cc(C(=O)Cn2nnc3ccccc3c2=O)c1C | 1 | 0.4 | 0.9 | 57* | 1 | 9
O=C(Nc1ccc2c(c1)CCC2)c1cc2ccccc2o1 | 1 | 0.5 | 0.9 | 54* | 0.9 | 14
c1ccc(-c2nc3ccccc3o2)nc1 | 1 | 0.7 | 0.9 | 31 | 0.9 | 12
O=C(N/N=C/C1CCCCC1)c1ccccn1 | 0.9 | 0.6 | 1 | 35 | 1 | 3
CCN(c1ccc(NC(=O)COC(=O)CCc2cc(OC)c(OC)c(OC)c2)cc1)C(C)C | 1 | 1.1 | 1 | -8 | 1.1 | -1
CCNC(=S)NNC(=O)c1cc(-c2ccc(OCC)cc2)nc2ccccc12 | 1 | 0 | 0.8 | 98* | 1.1 | 18
O=C(NC(=S)Nc1ccc(-c2nc3ncccc3o2)cc1)c1ccccc1F | 0.9 | 1 | 1 | -3 | 1 | 4
CC(C)NC(=O)c1ccccc1NC(=O)CCS(=O)(=O)Cc1ccccc1 | 0.8 | 1 | 0.9 | -2 | 0.9 | 9
Cc1ccc(C(=O)Nc2ccc3c(c2)CCC3)o1 | 1 | 0.4 | 1 | 55* | 0.9 | -4
Cc1ccccc1NC(=O)CSCc1nc(N)nc(Nc2ccccc2C)n1 | 0.8 | 1 | 0.9 | -2 | 0.9 | 9
CN(C)S(=O)(=O)c1ccc2nc(NC(=O)c3cccs3)sc2c1 | 1 | 0.4 | 0.9 | 64* | 0.9 | 11
COc1cc(/C=C2/C(=O)NN(c3cccc(C)c3)C2=O)cc([N+](=O)[O-])c1O | 1 | 1 | 0.6 | 4 | 1.1 | 39
